Reference: ChEMBL document CHEMBL1629579, “Correlating echinocandin MIC and kinetic inhibition of fks1 mutant glucan synthases for Candida albicans: implications for interpretive breakpoints” (Antimicrob Agents Chemother, 2009)
In brackets after ≈: the same amount, converted by molar mass.

What was measured:
Candida albicans [1] = test: Activity at Candida albicans 205 1,3-beta-D-glucan synthase subunit FKS1p T1933C mutant
How it was run: (§1)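 Product-entrapped 1,3-β-D-glucan synthase from cells grown in YPD at 37°C to early stationary phase. Wells held 50 mM HEPES pH 7.5, 10% glycerol, 1.5 mg/ml BSA, 25 mM KF, 1 mM EDTA, 25 μM GTP-γ-S, 1 μg enzyme and [3H]UDPG (0.015–2 mM). Reactions ran 60 min at 25°C. Vmax and Km came from Lineweaver-Burke plots, in triplicate.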

[2] = Inhibition of Candida albicans A15-10 1,3-beta-D-glucan synthase subunit FKS1p T1933C mutant
How it was run: (§2)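 Enzyme is product-entrapped 1,3-β-D-glucan synthase, enriched from membranes of each strain grown at 37°C with shaking in YPD broth to early stationary phase. Filtration polymerization assay uses [3H]UDPG, started by adding enzyme and run 60 min at 25°C. Echinocandins are added as serial dilutions, with 1% DMSO controls for anidulafungin. IC50 is from a variable-slope sigmoidal fit; values are triplicate arithmetic means.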

Candida albicans [3] = test: Antimicrobial activity against Candida albicans A15-10 harboring FKS1 T1933C mutant gene and FKS1 hotspot1 S645P mutant gene by M27-A3 method; format: functional
How it was run: (§3)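 Broth microdilution per CLSI M27-A3 in RPMI 1640, done in triplicate on three separate days. Each strain was tested with and without 50% human serum. C. krusei ATCC 6258 and C. parapsilosis ATCC 22019 served as QC strains. Arithmetic means are reported, and geometric means were used for comparison.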

Candida albicans [4] = test: Antimicrobial activity against Candida albicans 122 harboring FKS1 C1946A mutant gene and FKS1 hotspot1 P649H mutant gene by M27-A3 method in presence of 50% human serum; format: functional; how it was run: as §3
Candida albicans [5] = test: Antimicrobial activity against Candida albicans 85 harboring FKS1 C1934T mutant gene and FKS1 hotspot1 S645F mutant gene by M27-A3 method; format: functional; how it was run: as §3
Candida albicans [6] = test: Activity at Candida albicans 90028 1,3-beta-D-glucan synthase subunit FKS1p
How it was run: (§4)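 Glucan synthase from cells grown at 37°C with vigorous shaking to early stationary phase in YPD. Membrane enzyme enriched by product entrapment. Serial echinocandin dilutions; ANF controls held 1% DMSO. Reaction started by adding enzyme, run 60 min at 25°C in a filtration polymerization assay, stopped on ice. IC50 from a variable-slope sigmoidal fit; means of three repetitions on separate days.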

Candida albicans [7] = test: Activity at Candida albicans 149 1,3-beta-D-glucan synthase subunit FKS1p G1942T mutant; how it was run: as §1
Candida albicans [8] = test: Antimicrobial activity against Candida albicans 121 harboring FKS1 G4082A mutant gene and FKS1 hotspot2 R1361H mutant gene by M27-A3 method in presence of 50% human serum; format: functional; how it was run: as §3
[9] = Inhibition of Candida albicans 121 1,3-beta-D-glucan synthase subunit FKS1p G4082A mutant; how it was run: as §2
Candida albicans [10] = test: Antimicrobial activity against Candida albicans 90 harboring FKS1 G4082R mutant gene and FKS1 hotspot2 R1361R/H mutant gene by M27-A3 method in presence of 50% human serum; format: functional; how it was run: as §3
Candida albicans [11] = test: Antimicrobial activity against Candida albicans 5415 harboring FKS1 T1933C mutant gene and FKS1 hotspot1 S645P mutant gene by M27-A3 method in presence of 50% human serum; format: functional; how it was run: as §3
Candida albicans [12] = test: Antimicrobial activity against Candida albicans 3795 by M27-A3 method in presence of 50% human serum; format: functional; how it was run: as §3
[13] = Inhibition of Candida albicans 205 1,3-beta-D-glucan synthase subunit FKS1p T1933C mutant; how it was run: as §2
Candida albicans [14] = test: Antimicrobial activity against Candida albicans 3107 by M27-A3 method in presence of 50% human serum; format: functional; how it was run: as §3
[15] = Inhibition of Candida albicans 5415 1,3-beta-D-glucan synthase subunit FKS1p T1933C mutant; how it was run: as §2
[16] = Inhibition of Candida albicans 3795 1,3-beta-D-glucan synthase subunit FKS1p; how it was run: as §2
Candida albicans [17] = test: Antimicrobial activity against Candida albicans 85 harboring FKS1 C1934T mutant gene and FKS1 hotspot1 S645F mutant gene by M27-A3 method in presence of 50% human serum; format: functional; how it was run: as §3
Candida albicans [18] = test: Activity at Candida albicans 177 1,3-beta-D-glucan synthase subunit FKS1p T1922C mutant; how it was run: as §1
[19] = Inhibition of Candida albicans 1002 1,3-beta-D-glucan synthase subunit FKS1p
How it was run: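 Product-entrapped glucan synthase from YPD-grown cells (37°C, early stationary phase) in a filtration polymerization assay with [3H]UDPG. Echinocandin serial dilutions were added, with 1% DMSO in controls for anidulafungin. Reactions were started with enzyme, run 60 min at 25°C and stopped on ice. IC50 came from a variable-slope sigmoidal fit, in triplicate.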

[20] = Inhibition of Candida albicans 177 1,3-beta-D-glucan synthase subunit FKS1p T1922C mutant; how it was run: as §2
Candida albicans [21] = test: Antimicrobial activity against Candida albicans A15-10 harboring FKS1 T1933C mutant gene and FKS1 hotspot1 S645P mutant by M27-A3 method in presence of 50% human serum; format: functional; how it was run: as §3
Candida albicans [22] = test: Activity at Candida albicans 1002 1,3-beta-D-glucan synthase subunit FKS1p; how it was run: as §4
Candida albicans [23] = test: Antimicrobial activity against Candida albicans 90 harboring FKS1 G4082R mutant gene and FKS1 hotspot2 R1361R/H mutant gene by M27-A3 method; format: functional; how it was run: as §3
Candida albicans [24] = test: Antimicrobial activity against Candida albicans 89 harboring FKS1 C1934A mutant gene and FKS1 hotspot1 S645Y mutant gene by M27-A3 method; format: functional; how it was run: as §3
[25] = Inhibition of Candida albicans 89 1,3-beta-D-glucan synthase subunit FKS1p C1934A mutant; how it was run: as §2
Candida albicans [26] = test: Antimicrobial activity against Candida albicans 121 harboring FKS1 G4082A mutant gene and FKS1 hotspot2 R1361H mutant gene by M27-A3 method; format: functional; how it was run: as §3
Candida albicans [27] = test: Activity at Candida albicans 3107 1,3-beta-D-glucan synthase subunit FKS1p; how it was run: as §4
Candida albicans [28] = test: Activity at Candida albicans 2762 1,3-beta-D-glucan synthase subunit FKS1p T1922C mutant; how it was run: as §1
Candida albicans [29] = test: Activity at Candida albicans 90 1,3-beta-D-glucan synthase subunit FKS1p G4082R mutant; how it was run: as §1
Candida albicans [30] = test: Antimicrobial activity against Candida albicans 194 harboring FKS1 C1934T/G4082R mutant gene and FKS1 hotspot1 S645F mutant gene and FKS1 hotspot2 R1361R/H mutant gene by M27-A3 method in presence of 50% human serum; format: functional; how it was run: as §3
Candida albicans [31] = test: Antimicrobial activity against Candida albicans 205 harboring FKS1 T1933C mutant gene and FKS1 hotspot1 S645P mutant gene by M27-A3 method; format: functional; how it was run: as §3

For `CC[C@H](C)C[C@H](C)CCCCCCCCC(=O)N[C@H]1C[C@@H](O)[C@@H](NCCN)NC(=O)[C@@H]2[C@@H](O)CCN2C(=O)[C@H]([C@H](O)CCN)NC(=O)[C@H]([C@H](O)[C@@H](O)c2ccc(O)cc2)NC(=O)[C@@H]2C[C@@H](O)CN2C(=O)[C@H]([C@@H](C)O)NC1=O` [CASPOFUNGIN], the Km (Candida albicans [1]) was 116 µM, the Vmax (Candida albicans [1]) was 5.54 nmol/min and the IC50 [2] was 0.3224 µg/mL (≈ 0.295 µM). It also gave a Ki [2] of 1.358 µg/mL (≈ 1.24 µM), an MIC (Candida albicans [3]) of 8 µg/mL (≈ 7.32 µM) and an MIC (Candida albicans [4]) of 4 µg/mL. It also gave an MIC (Candida albicans [5]) of 4 µg/mL (≈ 3.66 µM), a Km (Candida albicans [6]) of 67 µM and a Vmax (Candida albicans [6]) of 4.71 nmol/min. For the same molecule, the Km (Candida albicans [7]) was 32 µM, the Vmax (Candida albicans [7]) was 1.22 nmol/min and the MIC (Candida albicans [8]) was 8 µg/mL. It also gave an IC50 [9] of 0.03372 µg/mL (≈ 0.0308 µM), a Ki [9] of 0.308 µg/mL (≈ 0.282 µM) and an MIC (Candida albicans [10]) of 4 µg/mL. For the same molecule, the MIC (Candida albicans [11]) was 8 µg/mL, the MIC (Candida albicans [12]) was 0.5 µg/mL and the IC50 [13] was 0.2454 µg/mL (≈ 0.224 µM). For the same molecule, the Ki [13] was 1.48 µg/mL (≈ 1.35 µM), the MIC (Candida albicans [14]) was 0.33 µg/mL and the IC50 [15] was 0.6981 µg/mL (≈ 0.639 µM). For the same molecule, the Ki [15] was 2.12249 µg/mL (≈ 1.94 µM), the IC50 [16] was 0.00144 µg/mL (≈ 0.00132 µM) and the Ki [16] was 0.00467 µg/mL (≈ 0.00427 µM). The MIC (Candida albicans [17]) was 8 µg/mL, the Km (Candida albicans [18]) was 50 µM and the Vmax (Candida albicans [18]) was 4.4 nmol/min. The IC50 [19] was 0.00175 µg/mL (≈ 0.0016 µM), the Ki [19] was 0.00626 µg/mL (≈ 0.00573 µM) and the IC50 [20] was 1.091 µg/mL (≈ 0.998 µM). It also gave a Ki [20] of 1.8176 µg/mL (≈ 1.66 µM), an MIC (Candida albicans [21]) of 16 µg/mL and a Km (Candida albicans [22]) of 122 µM. For the same molecule, the Vmax (Candida albicans [22]) was 5.8 nmol/min, the MIC (Candida albicans [23]) was 1 µg/mL (≈ 0.915 µM) and the MIC (Candida albicans [24]) was 8 µg/mL (≈ 7.32 µM). For the same molecule, the IC50 [25] was 2.075 µg/mL (≈ 1.9 µM), the Ki [25] was 0.86 µg/mL (≈ 0.787 µM) and the MIC (Candida albicans [26]) was 2 µg/mL (≈ 1.83 µM). For the same molecule, the Km (Candida albicans [27]) was 102 µM, the Vmax (Candida albicans [27]) was 6.04 nmol/min and the Km (Candida albicans [28]) was 108 µM. The Vmax (Candida albicans [28]) was 3.57 nmol/min, the Km (Candida albicans [29]) was 31 µM and the Vmax (Candida albicans [29]) was 2.36 nmol/min. It also gave an MIC (Candida albicans [30]) of 8 µg/mL and an MIC (Candida albicans [31]) of 8 µg/mL (≈ 7.32 µM).
